The values that follow come from ChEMBL document CHEMBL4513216, “Probing the Open Global Health Chemical Diversity Library for Multistage-Active Starting Points for Next-Generation Antimalarials” (ACS Infect Dis, 2020).

This data set in a line: Toxicity liver stage against HepG2, at 10uM. Format: cell-based. On the set-up: test concentration 10 uM, cell line HepG2-A16-CD81EGFP. As to conditions: human, HepG2-A16-CD81EGFP cells; read-out: INHIBITION
An outline of the steps: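 Uninfected HepG2-A16-CD81EGFP cells, 3 × 10^3 per well, 1536-well, plated on prespotted compound at 10 μM final, parasite-free screening media added to match infected plates; puromycin 10 μM positive, DMSO 0.5% negative; run in parallel with 48 h PbLuc assay at 37 °C, 5% CO2; viability by CellTiter-Glo luminescence, normalized to controls.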
`CCOc1ncccc1-c1cc2c(cc1C(N)=O)OCO2`: the cytotoxicity at 10 µM was -0.421%.

For the compound `Cn1nc(Cn2cccn2)c2c1CN(C1CCOCC1)C2`, the cytotoxicity at 10 µM was found to be 10.1%.

Turning to `Cc1cc(NC(=O)N(C)C2CCN(c3ccccc3F)C2=O)n(C)n1` (stereo not given), the cytotoxicity at 10 µM is -7.52%.

Turning to `c1ccc(C2CCN(c3ncnc4c3CCNC4)CC2)cc1`, the cytotoxicity at 10 µM worked out at 5.03%.

For `CCC(C)(NCC(=O)Nc1nc(C)cs1)c1nc(C)cs1` (stereo not given), the cytotoxicity at 10 µM was found to be 16.4%.

Take `Cc1cc(CN2CCC=C(CN(C)C(=O)c3ccco3)C2)no1`: the cytotoxicity at 10 µM was determined as 6.65%.

In the case of `CCOc1ccc(CC(CNC(=O)c2ccoc2C)C(N)=O)cc1` (stereo not given), the cytotoxicity at 10 µM was 7.87%.

For `O=S(=O)(NCC1(c2cccs2)CCCC1)c1cccnc1`, the cytotoxicity at 10 µM was -2.56%.

`COc1ccc(S(=O)(=O)N2CCOC(C)(C(N)=O)C2)cc1` (stereo not given): the cytotoxicity at 10 µM was found to be 5.49%.

As to `Nc1cnc(-c2cccc3c2CCNC3)cn1`, the cytotoxicity at 10 µM was -12%.

For `Cc1cc(C)nc(N2CCC(C(=O)O)(n3ccc(C(C)(C)C)n3)CC2)n1`, the cytotoxicity at 10 µM is -5.6%.

Turning to `CCn1ccnc1CN1CCOC(Cn2cccn2)C1` (stereo not given), the cytotoxicity at 10 µM was -14.7%.

As for `Cc1ccc(CSc2nc(N)cc(NCC(=O)N3CCNCC3)n2)cc1`, the cytotoxicity at 10 µM was -4.62%.

For `CN(Cc1cc(C2CC2)on1)C(=O)C(c1cccnc1)N1CCCC1` (stereo not given), the cytotoxicity at 10 µM was -41.6%.

Regarding `COc1cccc([C@H]2CN(CCCS(=O)(=O)N(C)C)C[C@@H]2N)c1`, the cytotoxicity at 10 µM is -1.18%.

For `COCc1ncc(CN2C[C@@H](C(=O)O)[C@H](C(C)C)C2)cn1`, the cytotoxicity at 10 µM is -2.97%.

Consider `O=C1COc2c(cccc2C(=O)N2CCCC(n3cccn3)C2)N1` (stereo not given), for which the cytotoxicity at 10 µM was -13.8%.

Turning to `CN1CCN(C(=O)Cn2ccc3c(Cl)cccc32)CC1`, the cytotoxicity at 10 µM worked out at 2.08%.

As to `CN1CCN(c2cc(CNC(=O)c3ccc(Cl)o3)ccn2)CC1`, the cytotoxicity at 10 µM was -9.69%.

Turning to `COc1no[n+]([O-])c1-c1ccccc1`, the cytotoxicity at 10 µM is 8.2%.

As for `CCN(CC)S(=O)(=O)N1CCCC1CC(=O)c1cccs1` (stereo not given), the cytotoxicity at 10 µM was 3.62%.

With `CN(C(=O)CN1CCCC1c1cnn(C)c1)C1(C#N)CCCCC1` (stereo not given), the cytotoxicity at 10 µM is 1.41%.

`COC(=O)CN(C(=O)c1ccoc1)c1cccc(F)c1`: the cytotoxicity at 10 µM turned out to be 5.42%.

Regarding `COC(=O)c1ccc(NC(=O)NC2CCc3[nH]ncc3C2)cc1` (stereo not given), the cytotoxicity at 10 µM is -11.2%.

In the case of `O=C(c1ccoc1)N1CCCn2cnc(COCC3CC3)c2C1`, the cytotoxicity at 10 µM worked out at 2.47%.

As to `Cc1noc(NC(=O)c2ccc(Br)cc2)n1`, the cytotoxicity at 10 µM stood at 32.9%.

As to `O=C1C[C@@H]2[C@H](CCN2Cc2ccccn2)N1Cc1ccncc1`, the cytotoxicity at 10 µM was 4.53%.

In the case of `Cc1ncsc1CNC(=O)N1CCN(Cc2ccccc2)C[C@H]1C`, the cytotoxicity at 10 µM was -125%.

For the compound `Cc1cccc(C)c1Oc1ncccc1CNC(=O)C1COC(=O)N1` (stereo not given), the cytotoxicity at 10 µM was -4.65%.

As for `CC(C)N1CCO[C@H]2CN(C(=O)c3ccsc3)C[C@H]21`, the cytotoxicity at 10 µM was -72%.

As for `COc1ccc(OC)c2c(C)cc(N(C)CCO)nc12`, the cytotoxicity at 10 µM was 6.36%.

Turning to `CCc1nc(N2CCCC(CCCOC)(C(=O)O)C2)ncc1C` (stereo not given), the cytotoxicity at 10 µM is 3.43%.

As to `Cc1ccc2oc(N3CCN(CC(=O)NC(C)C)CC3)nc2c1`, the cytotoxicity at 10 µM was -10.9%.

Consider `CCN1CCN(C(=O)NCc2cc[nH]n2)CC1`, for which the cytotoxicity at 10 µM is -12.7%.

With `Cc1nc(C)n(C2CCCN(C(=O)c3cccc4cn[nH]c34)C2)n1` (stereo not given), the cytotoxicity at 10 µM is -8.86%.

For `Cn1nccc1NCc1cc2cc(F)ccc2o1`, the cytotoxicity at 10 µM was found to be 8.57%.

Turning to `Cc1noc(CCNS(=O)(=O)N2CCCC2c2ccc(C)o2)n1` (stereo not given), the cytotoxicity at 10 µM was -10%.

`CSc1c[nH]nc1NS(=O)(=O)c1cc(F)ccc1C`: the cytotoxicity at 10 µM is 6.98%.

Turning to `CN1CC(c2ccccc2)CC12CCN(C(=O)c1cncc(Cl)c1)CC2` (stereo not given), the cytotoxicity at 10 µM was -12.6%.

With `O=C(CCC1CCCO1)NCc1ccc(Br)cc1F` (stereo not given), the cytotoxicity at 10 µM is 1.6%.
